This is an account of results in ChEMBL document CHEMBL4316640, “Taichunins A-D, Norditerpenes from Aspergillus taichungensis (IBT 19404)” (J Nat Prod, 2019).

Molecules are shown by their SMILES. pIC50: −log10 of the molar value. Active and inactive are the calls of the source. The rule behind the calls is not given here.

For experiment [1], the system named is HeLa. Description: Cytotoxicity in human HeLa cells at 50 uM incubated for 3 days by MTT assay. Format: functional, cell-based. The gist of the method: (§1)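 HeLa cells; daunorubicin run alongside as the positive control.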
(In general: Tetrazolium assays rely on reduction of a dye to a coloured formazan, in cell work by metabolically active cells.)

For experiment [2], the target named is Tumour suppressor p53/oncoprotein Mdm2 (Homo sapiens) (UniProt P04637+Q00987). Description: Inhibition of p53/Mdm2 interaction (unknown origin). Format: protein assay.
Experiment [3] concerns Proteasome. Description: Inhibition of proteasome (unknown origin). Format: subcellular. As to conditions: Homo sapiens.
Experiment [4] concerns the target Ubiquitin-conjugating enzyme E2 N/Ubiquitin-conjugating enzyme E2 variant 1 (Homo sapiens) (UniProt Q13404+P61088). The experiment in a line: Inhibition of Ubc13/Uev1A interaction (unknown origin). Format: protein assay.
Experiment [5] concerns the target Ubiquitin carboxyl-terminal hydrolase 7 (Homo sapiens) (UniProt Q93009). Description: Inhibition of USP7 (unknown origin).
In experiment [6] the test system is Osteoclast. The experiment in a line: Inhibition of RANKL-induced formation of multinuclear osteoclasts (unknown origin). Format: functional, cell-based.
Experiment [7] has as its target T1, Ubiquitin-like modifier-activating enzyme 1 (Homo sapiens) (UniProt P22314).
T1 sequence (whole entry): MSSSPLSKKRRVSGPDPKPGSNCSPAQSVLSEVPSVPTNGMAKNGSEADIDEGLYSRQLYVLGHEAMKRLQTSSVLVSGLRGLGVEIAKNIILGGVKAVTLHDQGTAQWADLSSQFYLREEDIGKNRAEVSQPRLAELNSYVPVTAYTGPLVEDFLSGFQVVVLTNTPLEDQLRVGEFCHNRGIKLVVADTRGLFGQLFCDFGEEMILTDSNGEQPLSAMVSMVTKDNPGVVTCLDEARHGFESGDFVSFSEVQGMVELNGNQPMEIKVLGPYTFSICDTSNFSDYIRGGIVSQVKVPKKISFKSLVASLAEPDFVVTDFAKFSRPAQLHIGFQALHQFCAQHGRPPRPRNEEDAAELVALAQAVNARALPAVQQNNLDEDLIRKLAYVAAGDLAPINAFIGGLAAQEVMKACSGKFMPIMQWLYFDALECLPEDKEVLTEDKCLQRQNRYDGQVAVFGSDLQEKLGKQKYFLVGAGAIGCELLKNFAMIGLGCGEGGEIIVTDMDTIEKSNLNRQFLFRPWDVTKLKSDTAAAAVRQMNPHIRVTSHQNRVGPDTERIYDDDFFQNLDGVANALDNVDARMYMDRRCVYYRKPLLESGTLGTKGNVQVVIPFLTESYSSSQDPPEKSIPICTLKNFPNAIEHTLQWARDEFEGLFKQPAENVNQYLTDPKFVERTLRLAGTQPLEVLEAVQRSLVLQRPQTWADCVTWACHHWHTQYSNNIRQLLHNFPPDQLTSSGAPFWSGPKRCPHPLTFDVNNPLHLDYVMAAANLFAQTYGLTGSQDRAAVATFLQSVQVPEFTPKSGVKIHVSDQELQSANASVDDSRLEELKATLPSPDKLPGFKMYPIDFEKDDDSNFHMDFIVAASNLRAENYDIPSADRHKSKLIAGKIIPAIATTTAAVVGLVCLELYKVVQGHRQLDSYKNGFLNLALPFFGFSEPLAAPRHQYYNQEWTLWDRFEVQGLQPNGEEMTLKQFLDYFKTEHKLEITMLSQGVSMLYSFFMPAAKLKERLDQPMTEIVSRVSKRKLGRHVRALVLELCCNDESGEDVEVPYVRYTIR
The experiment in a line: Inhibition of Ubiquitin/Ubiquitin-activating enzyme E1 (unknown origin).

The test system of experiment [8] is Macrophage. Description: Inhibition of cholesterol ester accumulation in macrophages (unknown origin). Format: functional, cell-based.
Experiment [9] concerns HeLa. The experiment in a line: Cytotoxicity in human HeLa cells incubated for 3 days by MTT assay. Format: functional, cell-based. As to conditions: 72 h. The gist of the method: as §1

A word on the pIC50: it is the IC50 on a negative log10 scale, so that one unit is a factor of ten.

Chain of Tumour suppressor p53/oncoprotein Mdm2 (Homo sapiens) (P04637 whole entry, looked up): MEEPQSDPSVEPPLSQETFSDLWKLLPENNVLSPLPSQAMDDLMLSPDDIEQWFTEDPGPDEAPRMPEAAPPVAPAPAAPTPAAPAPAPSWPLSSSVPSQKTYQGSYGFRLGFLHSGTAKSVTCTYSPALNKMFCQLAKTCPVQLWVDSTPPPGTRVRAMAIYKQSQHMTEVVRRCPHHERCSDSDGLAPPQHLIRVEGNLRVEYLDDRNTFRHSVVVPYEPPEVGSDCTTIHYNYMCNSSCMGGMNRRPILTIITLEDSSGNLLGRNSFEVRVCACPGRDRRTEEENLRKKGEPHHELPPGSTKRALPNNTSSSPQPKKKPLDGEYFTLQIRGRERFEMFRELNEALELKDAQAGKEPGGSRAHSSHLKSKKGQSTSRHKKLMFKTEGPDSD
Chain of Tumour suppressor p53/oncoprotein Mdm2 (Homo sapiens) (Q00987 whole entry, looked up): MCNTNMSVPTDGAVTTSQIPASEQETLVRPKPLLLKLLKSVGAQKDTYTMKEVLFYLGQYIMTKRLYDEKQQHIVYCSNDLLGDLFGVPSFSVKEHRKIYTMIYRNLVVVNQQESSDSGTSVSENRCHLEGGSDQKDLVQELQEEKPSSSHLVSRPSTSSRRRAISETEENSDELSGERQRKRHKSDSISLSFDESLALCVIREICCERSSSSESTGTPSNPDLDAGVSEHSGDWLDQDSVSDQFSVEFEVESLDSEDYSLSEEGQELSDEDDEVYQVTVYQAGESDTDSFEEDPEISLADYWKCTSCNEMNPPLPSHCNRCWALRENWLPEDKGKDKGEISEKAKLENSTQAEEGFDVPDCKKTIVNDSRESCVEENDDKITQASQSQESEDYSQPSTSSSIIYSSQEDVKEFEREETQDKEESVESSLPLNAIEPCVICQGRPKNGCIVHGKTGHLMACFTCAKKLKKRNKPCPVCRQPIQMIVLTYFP
Chain of Ubiquitin carboxyl-terminal hydrolase 7 (Homo sapiens) (Q93009 whole entry, looked up): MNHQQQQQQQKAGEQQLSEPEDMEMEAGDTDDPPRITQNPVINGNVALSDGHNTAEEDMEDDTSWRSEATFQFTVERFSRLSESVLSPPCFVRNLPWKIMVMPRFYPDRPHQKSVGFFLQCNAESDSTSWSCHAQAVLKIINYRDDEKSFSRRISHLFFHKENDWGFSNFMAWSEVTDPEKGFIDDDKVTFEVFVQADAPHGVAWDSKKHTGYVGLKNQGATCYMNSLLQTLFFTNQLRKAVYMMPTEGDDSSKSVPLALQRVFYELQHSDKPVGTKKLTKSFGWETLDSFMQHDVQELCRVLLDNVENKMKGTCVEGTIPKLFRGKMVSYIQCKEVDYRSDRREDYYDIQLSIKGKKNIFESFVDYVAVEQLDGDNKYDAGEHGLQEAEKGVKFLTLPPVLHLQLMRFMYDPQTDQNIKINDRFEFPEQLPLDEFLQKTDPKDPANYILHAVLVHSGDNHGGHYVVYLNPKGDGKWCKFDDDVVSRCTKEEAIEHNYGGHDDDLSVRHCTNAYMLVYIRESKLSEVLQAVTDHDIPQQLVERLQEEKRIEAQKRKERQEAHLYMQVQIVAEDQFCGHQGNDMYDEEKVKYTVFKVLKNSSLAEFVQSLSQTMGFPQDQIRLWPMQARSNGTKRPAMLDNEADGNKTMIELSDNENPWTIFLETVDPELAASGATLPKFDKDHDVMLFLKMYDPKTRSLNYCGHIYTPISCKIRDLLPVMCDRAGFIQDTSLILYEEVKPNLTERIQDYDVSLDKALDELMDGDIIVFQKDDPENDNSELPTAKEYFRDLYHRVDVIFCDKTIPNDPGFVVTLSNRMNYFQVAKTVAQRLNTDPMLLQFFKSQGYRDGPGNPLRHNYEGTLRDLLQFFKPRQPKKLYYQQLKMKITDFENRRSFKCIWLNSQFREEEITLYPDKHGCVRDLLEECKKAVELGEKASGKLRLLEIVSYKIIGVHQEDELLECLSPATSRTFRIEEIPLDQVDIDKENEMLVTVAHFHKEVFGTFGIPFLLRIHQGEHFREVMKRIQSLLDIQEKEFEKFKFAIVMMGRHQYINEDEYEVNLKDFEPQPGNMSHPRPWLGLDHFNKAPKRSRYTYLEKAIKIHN

For `C=C[C@@]1(C)CCC2=C(C(=O)O[C@]23CCCC(C)(C)[C@@H]3C(=O)O[C@@H]2O[C@H](CO)[C@@H](O)[C@H](O)[C@H]2O)[C@@H]1O`, in experiment [1], the outcome was inactive. The inhibition entry in experiment [2], in experiment [3], in [4], in experiment [5], in [6] and in experiment [7] was “inactive” in each case. Further, the inhibition entry in experiment [8] is “inactive”.

Turning to `C=C[C@@]1(C)CCC2=C(C(=O)O[C@]23CCCC(C)(C)[C@@H]3C(=O)O)[C@@H]1O`, the result in [1] was inactive. In addition, the inhibition entry in [2], in experiment [3], in experiment [4], in [5], in experiment [6] and in experiment [7] was “inactive” each time. The inhibition result in experiment [8] was “inactive”.

Consider `C=C[C@]1(C)CC2=C(O)C(=O)C3=C(CCCC3(C)C)C2=CC1=O`, for which the outcome in experiment [1] was inactive. Also, the inhibition entry in [2], in experiment [3], in experiment [4], in experiment [5], in experiment [6] and in [7] was “inactive” in each case. Moreover, the inhibition entry in experiment [8] is “inactive”.

In the case of `C=C[C@]1(C)C=C2[C@@H](O)[C@@]3(O)OC(=O)[C@@]4(CCCC(C)(C)[C@H]34)[C@@]2(O)CC1`, in experiment [1], the result was inactive. Besides, the inhibition entry in [2], in [3], in experiment [4], in [5], in experiment [6] and in experiment [7] was “inactive” throughout. For the same compound, the inhibition entry in [8] is “inactive”.

For the compound `C=C[C@]1(C)C=C2C(=O)O[C@@]34CCCC(C)(C)[C@@H]3C(=O)O[C@@]24CC1`, the inhibition result in experiment [2], in experiment [3], in [4], in [5], in [6] and in experiment [7] was “inactive” each time. Further, the inhibition entry in experiment [8] was “inactive”. The negative-log IC50 (pIC50) in experiment [9] is 5.35.
